Ten molecules from ChEMBL document CHEMBL1122413, “Chloralanyl and propargylglycyl dipeptides. Suicide substrate containing antibacterials” (1983) can be followed below.

For one assay, the system named is Escherichia coli. In words: Minimum inhibitory concentration against Escherichia coli. It is filed as functional. The gist of the method:
(§1)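 Agar dilution on defined peptide susceptibility medium with peptide in serial twofold dilutions. Strains subcultured on blood or chocolate agar. Inoculum from overnight culture in liquid peptide medium, diluted to approx 1×10^7 cfu/mL, applied by Steers replicator. Plates incubated overnight at 37 °C. MIC taken as lowest concentration permitting fewer than ten colonies at 16–18 h.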

Another assay deals with Klebsiella aerogenes. In words: Minimum inhibitory concentration against Enterobacter aerogenes. It is filed as functional. The gist of the method:
as §1

Another assay concerns Enterobacter cloacae. The assay is described as follows: Minimum inhibitory concentration against Enterobacter cloacae. In kind it is functional. An outline of the steps:
as §1

A further assay relates to Haemophilus influenzae. In words: Minimum inhibitory concentration against Hemophilus influenzae. It is filed as functional. An outline of the steps:
(§2)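 Agar dilution on defined peptide susceptibility medium with hemin (25 μg/mL), NAD (25 μg/mL) and Isovitalex (1%) added, peptide in serial twofold dilutions. Colonies from overnight chocolate or blood agar resuspended in liquid peptide medium to 10⁸ cfu/mL, applied by Steers replicator. Incubation overnight at 37 °C under 7% CO₂. MIC: lowest concentration giving fewer than ten colonies at 16–18 h.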

The test system of a further assay is Klebsiella pneumoniae. In words: Minimum inhibitory concentration against Klebsiella pneumoniae. In kind it is functional. The gist of the method:
as §1

The subject of a further assay is Morganella morganii. In words: Minimum inhibitory concentration against Morganella morganii. In kind it is functional. An outline of the steps: as §1
The next assay relates to Pseudomonas aeruginosa. In words: Minimum inhibitory concentration against Pseudomonas aeruginosa. It is filed as functional. An outline of the steps:
as §1

The next assay relates to Proteus mirabilis. In words: Minimum inhibitory concentration against Proteus mirabilis. In kind it is functional. An outline of the steps:
as §1

The subject of a further assay is Salmonella typhimurium. In words: Minimum inhibitory concentration against Salmonella Typhimurium. The following applies: Salmonella enterica. In kind it is functional, Salmonella enterica subsp. enterica serovar Typhimurium. An outline of the steps: as §1
The next assay has as its system Serratia marcescens. In words: Minimum inhibitory concentration against Serratia marcescens. In kind it is functional. An outline of the steps: as §1
In a further assay the test system is Shigella flexneri. The assay is described as follows: Minimum inhibitory concentration against Shigella flexneri. In kind it is functional. An outline of the steps:
as §1

Assay [1] deals with Staphylococcus epidermidis. In words: Minimum inhibitory concentration against Staphylococcus epidermidis. It is filed as functional. An outline of the steps: as §1
Another assay deals with Streptococcus agalactiae. The assay is described as follows: Minimum inhibitory concentration against Streptococcus agalactiae. It is filed as functional. The gist of the method:
as §2

For another assay, the system named is Staphylococcus aureus. The assay is described as follows: Minimum inhibitory concentration against Staphylococcus aureus. In kind it is functional. An outline of the steps: as §1
A further assay concerns Enterococcus faecalis. The assay is described as follows: Minimum inhibitory concentration against Streptococcus faecalis. In kind it is functional. An outline of the steps: as §1
The test system of a further assay is Streptococcus pyogenes. In words: Minimum inhibitory concentration against Streptococcus pyogenes. In kind it is functional. The gist of the method:
as §2

Where a SMILES comes first, the peptide text is derived from it. [ ]: non-standard residue; d: D form. Pra = C#CC[CH](N)C(=O)O

For `C[C@@H](N)C(=O)N[C@H](C)C(=O)O.O=C(O)C(F)(F)F`, the MIC with Escherichia coli, against Klebsiella aerogenes, with Enterobacter cloacae, in the assay with Haemophilus influenzae, with Klebsiella pneumoniae and in the assay with Morganella morganii was above 100 mg/L each time. Besides, the MIC (against Pseudomonas aeruginosa; against Proteus mirabilis; in the assay with Salmonella typhimurium; with Serratia marcescens; against Shigella flexneri; in assay [1]) was above 100 mg/L in each case. Besides, the MIC against Streptococcus agalactiae, against Staphylococcus aureus, against Enterococcus faecalis and with Streptococcus pyogenes was above 100 mg/L each time.

As for `C#CCC(N)C(=O)NC(CC#C)C(=O)O.O=C(O)C(F)(F)F` (stereo not given) (H-[Pra]-[Pra]-OH; configuration not given here), the MIC in the assay on Escherichia coli, in the assay with Klebsiella aerogenes, in the assay on Enterobacter cloacae, against Haemophilus influenzae, against Klebsiella pneumoniae and in the assay with Morganella morganii was above 100 mg/L in each case. Also, the MIC against Pseudomonas aeruginosa is above 100 mg/L; with Proteus mirabilis, above 100 mg/L; against Salmonella typhimurium, above 100 mg/L; against Serratia marcescens it was above 100 mg/L; in the assay with Shigella flexneri, above 100 mg/L; in assay [1], 3.12 mg/L. Moreover, the MIC in the assay on Streptococcus agalactiae is 6.25 mg/L; against Staphylococcus aureus it was 12.5 mg/L; in the assay on Enterococcus faecalis, above 100 mg/L; against Streptococcus pyogenes it was above 100 mg/L.

For `C[C@H](N)C(=O)N[C@@H](CCl)C(=O)O.O=C(O)C(F)(F)F`, the MIC in the assay on Escherichia coli, in the assay with Klebsiella aerogenes, in the assay with Enterobacter cloacae, in the assay on Haemophilus influenzae, in the assay with Klebsiella pneumoniae and against Morganella morganii was above 100 mg/L each time. Besides, the MIC is above 100 mg/L with Pseudomonas aeruginosa; above 100 mg/L in the assay with Proteus mirabilis; above 100 mg/L against Salmonella typhimurium; above 100 mg/L in the assay with Serratia marcescens; above 100 mg/L against Shigella flexneri; 0.0125 mg/L in [1]. Also, the MIC against Streptococcus agalactiae was 0.2 mg/L; with Staphylococcus aureus, 0.0125 mg/L; in the assay with Enterococcus faecalis, above 100 mg/L; against Streptococcus pyogenes, above 100 mg/L.

For `CCC[C@H](N)C(=O)N[C@@H](CCl)C(=O)O.O=C(O)C(F)(F)F`, the MIC against Escherichia coli is 1.56 mg/L; against Klebsiella aerogenes, above 100 mg/L; in the assay with Enterobacter cloacae it was 6.25 mg/L; with Haemophilus influenzae, 0.78 mg/L; against Klebsiella pneumoniae it was above 100 mg/L; against Morganella morganii, 50 mg/L. Moreover, the MIC was above 100 mg/L with Pseudomonas aeruginosa; 12.5 mg/L in the assay on Proteus mirabilis; above 100 mg/L against Salmonella typhimurium; above 100 mg/L in the assay on Serratia marcescens; above 100 mg/L against Shigella flexneri; 0.025 mg/L in assay [1]. Also, the MIC against Streptococcus agalactiae is 0.2 mg/L; in the assay with Staphylococcus aureus, 0.025 mg/L; against Enterococcus faecalis it was 0.39 mg/L; with Streptococcus pyogenes it was above 100 mg/L.

As for `C[C@H](NC(=O)[C@@H](N)CCl)C(=O)O.O=C(O)C(F)(F)F`, the MIC against Escherichia coli, against Klebsiella aerogenes, against Enterobacter cloacae, against Haemophilus influenzae, in the assay on Klebsiella pneumoniae and in the assay on Morganella morganii was above 100 mg/L each time. For the same molecule, the MIC was above 100 mg/L with Pseudomonas aeruginosa; above 100 mg/L against Proteus mirabilis; above 100 mg/L against Salmonella typhimurium; above 100 mg/L against Serratia marcescens; above 100 mg/L against Shigella flexneri; 0.025 mg/L in [1]. Moreover, the MIC with Streptococcus agalactiae is 0.39 mg/L; in the assay with Staphylococcus aureus it was 0.05 mg/L; against Enterococcus faecalis it was above 100 mg/L; against Streptococcus pyogenes, above 100 mg/L.

Turning to `C#CCC(NC(=O)[C@H](C)N)C(=O)O.O=C(O)C(F)(F)F` (stereo not given in full), the MIC in the assay on Escherichia coli, against Klebsiella aerogenes, in the assay with Enterobacter cloacae, with Haemophilus influenzae, against Klebsiella pneumoniae and against Morganella morganii was above 100 mg/L in each case. In addition, the MIC in the assay with Pseudomonas aeruginosa was above 100 mg/L; against Proteus mirabilis, above 100 mg/L; with Salmonella typhimurium, above 100 mg/L; against Serratia marcescens, above 100 mg/L; in the assay on Shigella flexneri it was above 100 mg/L; in assay [1], 3.12 mg/L. The MIC against Streptococcus agalactiae is 50 mg/L; in the assay on Staphylococcus aureus, above 100 mg/L; against Enterococcus faecalis, above 100 mg/L; in the assay on Streptococcus pyogenes, above 100 mg/L.

For the molecule `C#CC[C@@H](NC(=O)[C@H](C)N)C(=O)O.O=C(O)C(F)(F)F`, the MIC against Escherichia coli, against Klebsiella aerogenes, in the assay on Enterobacter cloacae, against Haemophilus influenzae, against Klebsiella pneumoniae and against Morganella morganii was above 100 mg/L in each case. In addition, the MIC (with Pseudomonas aeruginosa; in the assay with Proteus mirabilis; in the assay on Salmonella typhimurium; in the assay on Serratia marcescens; against Shigella flexneri; in assay [1]) was above 100 mg/L throughout. Also, the MIC against Streptococcus agalactiae, in the assay with Staphylococcus aureus, in the assay on Enterococcus faecalis and in the assay with Streptococcus pyogenes was above 100 mg/L throughout.

Take `C#CCC(N)C(=O)N[C@@H](C)C(=O)O.O=C(O)C(F)(F)F` (stereo not given in full): the MIC against Escherichia coli, against Klebsiella aerogenes, against Enterobacter cloacae, in the assay on Haemophilus influenzae, against Klebsiella pneumoniae and against Morganella morganii was above 100 mg/L in each case. Moreover, the MIC against Pseudomonas aeruginosa is above 100 mg/L; against Proteus mirabilis it was above 100 mg/L; with Salmonella typhimurium, above 100 mg/L; in the assay on Serratia marcescens, above 100 mg/L; against Shigella flexneri, above 100 mg/L; in [1], 3.12 mg/L. Also, the MIC was above 100 mg/L in the assay with Streptococcus agalactiae, 50 mg/L in the assay with Staphylococcus aureus, above 100 mg/L against Enterococcus faecalis and above 100 mg/L in the assay on Streptococcus pyogenes.

Take `C#CC[C@H](N)C(=O)N[C@@H](C)C(=O)O.O=C(O)C(F)(F)F`: the MIC in the assay with Escherichia coli, against Klebsiella aerogenes, against Enterobacter cloacae, in the assay on Haemophilus influenzae, in the assay on Klebsiella pneumoniae and in the assay with Morganella morganii was above 100 mg/L in each case. Further, the MIC in the assay on Pseudomonas aeruginosa was above 100 mg/L; in the assay on Proteus mirabilis, above 100 mg/L; in the assay with Salmonella typhimurium, above 100 mg/L; against Serratia marcescens, above 100 mg/L; in the assay on Shigella flexneri, above 100 mg/L; in [1], 1.56 mg/L. Further, the MIC against Streptococcus agalactiae, against Staphylococcus aureus, in the assay with Enterococcus faecalis and in the assay with Streptococcus pyogenes was above 100 mg/L each time.

As for `C[C@@H](NC(=O)[C@H](N)CCl)C(=O)O.O=C(O)C(F)(F)F`, the MIC in the assay on Escherichia coli, against Klebsiella aerogenes, against Enterobacter cloacae, against Haemophilus influenzae, in the assay with Klebsiella pneumoniae and against Morganella morganii was above 100 mg/L each time. The MIC (with Pseudomonas aeruginosa; against Proteus mirabilis; in the assay on Salmonella typhimurium; in the assay on Serratia marcescens; in the assay with Shigella flexneri; in assay [1]) was above 100 mg/L throughout. Besides, the MIC with Streptococcus agalactiae, with Staphylococcus aureus, with Enterococcus faecalis and with Streptococcus pyogenes was above 100 mg/L each time.
